Screening results as filed in PubChem.
AP ELISA ortho: alternative pathway complement inhibition, orthogonal assay | Human serum alternative complement pathway, LPS-coated ELISA, C3 deposition; tested in compound mixtures | inhibition, % at 5 µM | 62,000 compounds, 0.08% hits | AID 1235;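 active means inhibition above 30% in each of the two pooled mixtures holding the compound, so the lower value exceeds 30%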;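 further: 0% = serum in Mg-EGTA without compound and 100% = EDTA serum blank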
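Assay system: Human serum alternative complement pathway, C3 deposition on LPS-coated wells | Incubation: 1 h serum-compound exposure at 37 °C | Doses: 5 µM per compound in ten-compound mixtures | Read-out: Percent inhibition | Technique: ELISA with HRP anti-human C3 antibody, TMB substrate, absorbance 450 nm | Replication: Two pool placements per compound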
D1 mod: allosteric modulators of human D1 dopamine receptor; AID 641; B-score at 10 µM; 58,000 compounds, 5.9% hits; HEK293 D1, CRE-luciferase, dopamine EC30 potentiation; actives deviate in either direction;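 active means luminescence count or its row- and column-corrected plate score outside the 99.7% band of the plate's sample wells, on either side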
Target sequence (P21728 whole entry, looked up): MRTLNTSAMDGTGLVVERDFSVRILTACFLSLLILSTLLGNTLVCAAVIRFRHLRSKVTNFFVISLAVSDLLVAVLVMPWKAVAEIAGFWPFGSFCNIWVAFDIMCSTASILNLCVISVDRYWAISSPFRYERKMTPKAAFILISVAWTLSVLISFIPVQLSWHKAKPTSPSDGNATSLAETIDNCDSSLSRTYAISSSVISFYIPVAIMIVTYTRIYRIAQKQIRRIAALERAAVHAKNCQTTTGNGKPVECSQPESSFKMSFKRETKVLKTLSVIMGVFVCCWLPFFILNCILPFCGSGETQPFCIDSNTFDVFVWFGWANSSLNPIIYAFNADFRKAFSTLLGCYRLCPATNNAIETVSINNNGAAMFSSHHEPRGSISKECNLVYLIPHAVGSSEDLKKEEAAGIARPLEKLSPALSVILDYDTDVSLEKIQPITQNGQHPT
M1 antagonist: antagonists of rat M1 muscarinic receptor; B-score at 10 µM; 64,000 compounds, 3.4% hits; CHO-M1 cells, Fluo-4 calcium, ACh EC80 antagonist mode; hits give low values;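 active means calcium fluorescence response, raw or row-and-column corrected B-score, differing from the plate sample mean either way at a set confidence level, mostly lower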
M1 ag: M1 muscarinic receptor agonism. CHO-M1 cells, Fluo-4 calcium fluorescence, agonist mode; hits give high values. B-score at 10 µM. 64,000 compounds, 3% hits. AID 626;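 active means fluorescence rise, raw or as B-score row- and column-corrected plate score, outside the 99.7% band of its plate's samples, either direction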
Htt clearance: mutant huntingtin protein clearance; HeLa Exon1htt(103Q)mCFP, aggregate imaging; zero = plate's median compound well; inhibition, % at 1.5 µM; 47,000 compounds, 0.42% hits; AID 853;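 active means inhibition of aggregate fluorescence above about 70%, also judged a hit by eye on the cell image, limit read from the data, passing the limit was not always enough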;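 further: cells exposed to compound for three days before fixation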
M1 antag conf: confirmation of rat M1 muscarinic receptor antagonists | shares compounds with M1 antagonist | CHO-M1 cells, Fluo-4 calcium, ACh EC80 antagonism; hits give low values | calcium response (max-min fluorescence) at 10 µM | 1,700 compounds, 43% hits;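 active means calcium response below the same-plate mean of wells given acetylcholine alone at its 80%-effect dose, minus 3 SD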;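 further: raw fluorescence intensity difference in arbitrary instrument units and not normalized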
mGluR4 antag: selectivity test for M1 antagonists: human mGluR4 receptor | shares compounds with M1 antagonist | CHO-mGluR4 calcium flux, Fluo-4 fluorescence, glutamate EC80; hits give low values | fluorescence response (max-min) at 10 µM | 1,700 compounds, 0.9% hits;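 active means fluorescence response below the plate's average for near-maximal glutamate wells, less 3 SD of those wells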;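 further: raw unnormalized fluorescence span taken in the window right after glutamate addition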
Starred values were filed as active, the others as inactive; ? = inconclusive; / = no result shown. Rows were chosen to be rich in hits. Some 9% of all compounds tested hit in one or more screens of this group.

SMILES	AP ELISA ortho	D1 mod	M1 antagonist	M1 ag	Htt clearance	M1 antag conf	mGluR4 antag
CCN1CCN(c2ccc(NC(=O)COc3ccccc3Cl)cc2)CC1	15	-5*	-9*	0.0017	/	322*	168
CC(C)(C)n1ncc2c(=O)n(CC(=O)N3CCN(c4ccccc4)CC3)cnc21	18	0.4	-0.44	-0.87	/	/	/
Cc1nn(CC#N)c(=O)n1-c1ccccc1	/	/	/	/	-34	/	/
O=C(CN1CCOCC1)OCCCC1CCCCC1	16	/	-3.9*	-0.9	-35	517	194
Cc1cc(C(=O)N(C)Cc2ccc(Br)cc2)no1	10	0.022	-7.8*	-0.014	/	647	241
CC(C)CCn1c(Br)nc2c1c(=O)n(CC(N)=O)c(=O)n2C	2	-0.4	0.4	0.4	/	/	/
CS(=O)(=O)N(CC(=O)N1CCC(C(N)=O)CC1)c1ccc(Oc2ccccc2)cc1	3	-0.52	-1.6*	0.18	/	550	195
CCN(CC)S(=O)(=O)c1ccc(-n2cnnn2)c(C)c1	/	/	/	/	-2	/	/
Cc1ccc2nc(NC3=NCN(Cc4cccnc4)CN3)nc(C)c2c1	9	/	0.63	0.25	/	/	/
COC(=O)c1ccc(Oc2nc(N3CCCCC3)nc(N3CCOCC3)n2)cc1	3	0.2	-2.3*	-0.92	-70	457	186
COc1ccccc1Nc1nc2ccccc2n1C	11	-2.6	-4.4*	0.062	?	489	209
CCN1CCCC1CNC(=O)c1cc2c(-c3ccc(Cl)cc3)nn(C)c2s1 (centres undefined)	11	-1.8	-4*	0.33	/	430	200
CC#CCCCC(=O)Nc1ccccc1C(=O)O	6	-0.011	1	0.28	32	/	/
COC(=O)c1ccc(C2C(C(=O)OC(C)C)=C(C)N=C3SCCC(=O)N32)cc1 (centres undefined)	7	0.39	-0.13	-0.22	/	/	/
O=C1C2C3CCCC3=C3CCCC3C2C(=O)N1c1ccccc1 (centres undefined)	9	0.58	-3.2*	-0.15	33	321*	195
Cc1ccc(-c2nnc(N3CCN(C(=O)CSc4ncn[nH]4)CC3)c3ccccc23)cc1	3	-1.9	-2.9*	0.97	/	484	225
CCOC(=O)N1CCC(NC(=O)Cn2ncn3c(cc4sc(CC)cc43)c2=O)CC1	12	0.84	0.71	1.1	/	/	/
Cc1cc(C(F)(F)F)n(-c2nc(C(=O)Nc3ccccc3Oc3ccccc3)cs2)n1	/	/	/	/	-5	/	/
CCOC(=O)c1ccc(NC(=O)NCCN2CCCCC2)cc1	21	0.071	-3.4*	-0.067	/	512	216
Cc1cc2n(n1)C(c1cn(-c3ccccc3)nc1C)Nc1c(C)cccc1-2 (centres undefined)	/	/	/	/	1	/	/
CCCCCn1c(=O)[nH]c2cc(C(=O)NCCCN3CCCCC3)ccc2c1=O	0	-1	-0.61	-0.85	-52	/	/
COC(=O)Nc1nnc(Cc2ccccc2)s1	-4	0.4	-17*	0.13	50	593	259
CN1CCN(c2ncnc3c2[nH]c2ccc(F)cc23)CC1	11	/	-6.2*	2.7	/	542	220
O=C(c1cnn2ccccc12)N(Cc1ccco1)C1CCCC1	4	0.36	-4.6*	-0.077	/	396*	243
Cc1cc(C(=O)OCC(=O)NC2CCS(=O)(=O)C2)c(C)n1-c1ccccc1 (centres undefined)	10	-1	-1.7	0.22	/	/	/
SMILES	AP ELISA ortho	D1 mod	M1 antagonist	M1 ag	Htt clearance	M1 antag conf	mGluR4 antag
CCN(CC(=O)NCc1ccc(F)cc1)CC(O)COCc1cccc(OC)c1 (centres undefined)	-8	-0.59	-0.69	-0.0026	-88	/	/
O=C1CC(SCCO)C(=O)N1c1ccc(Oc2ccccc2)cc1 (centres undefined)	11	-0.73	-2.7*	0.02	-25	597	252
COc1ccc(CCN2C(=O)CC(Sc3ncccc3C(=O)O)C2=O)cc1OC (centres undefined)	8	0.23	-2.4*	0.37	14	716	180
CCCCCOC(=O)CSc1nnc(-c2ccccc2)c(=O)[nH]1	-11	/	/	/	/	/	/
CCCCc1ccc(-c2ccc(Br)cc2O)nc1	/	/	/	/	7	/	/
CCn1c(=N)n(CC(=O)C23CC4CC(CC(C4)C2)C3)c2ccccc21	4	-0.98	-12*	-1.8	/	198*	259
Cc1noc(C)c1CSc1nc2ccccc2[nH]1	/	0.0059	-1.4*	0.68	14	435*	268
CCOC(=O)N1CCN(C(=O)c2ccc(CS(=O)(=O)c3ccccc3OC)o2)CC1	9	-0.023	-0.038	0.07	/	/	/
NS(=O)(=O)c1ccc(CCNC2CC(=O)N(Cc3ccccc3)C2=O)cc1 (centres undefined)	9	-0.026	0.054	0.026	/	/	/
O=C(C1=COCCO1)N1CCN(C(c2ccccc2)c2ccccc2)CC1	17	0.65	0.081	0.98	-13	/	/
CCOC(=O)C1=C(O)CCn2c1nc1ccccc12	-2	0.95	-2.3*	0.086	/	640	233
O=C1CCc2cc(S(=O)(=O)NCCC(=O)N3CCN(c4cccc(Cl)c4)CC3)ccc2N1	14	0.19	0.59	0.47	/	/	/
CCOC(=O)CCC(=O)N1CCOCCN(C(=O)CCC(=O)OCC)CCOCC1	3	0.19	0.48	0.21	-27	/	/
CC1(C)CC(=O)C=C(NCC2CCCO2)C1 (centres undefined)	-13	/	0.029	0.11	-27	/	/
O=C(NCC1CCCO1)c1ccc2c(=O)n(CCc3ccccc3)c(=O)[nH]c2c1 (centres undefined)	9	-1.6	-0.029	0.89	-13	/	/
Cc1nc2scc(-c3ccco3)c2c(=O)n1/N=C/N(C)C	-2	0.3	-0.62	-0.089	59	/	/
CN(C(=O)COC(=O)c1nc(-c2ccccc2)n(-c2ccccc2)n1)C1CCS(=O)(=O)C1 (centres undefined)	-3	/	-4.8*	0.33	/	231*	211
c1ccc(-c2n[nH]c(-c3ccccn3)n2)nc1	4	-0.25	-0.27	0.18	/	/	/
CC(C)N(C(=O)c1ccccc1-c1ccccc1)C(C)C	/	/	/	/	-52	/	/
CCN(Cc1ccccc1)C(=O)CSc1nc(C)cc(C)c1C#N	10	-0.75	-2.4*	-0.21	/	551	238
Cc1noc(C)c1CSc1nc2ccccc2n1CCc1ccccc1	6	2	-3.8*	0.39	-4	572	239
Cn1c(CCN2CCN(c3ccccc3)CC2)nc2cc(NC(=O)c3ccco3)ccc21	-28	-2.5	-5.5*	0.59	54	125*	203
CCOC(=O)/C=C1\SCC(=O)N1CC(=O)Nc1ccc2c(c1)CCC2	8	0.039	-1.9*	0.39	/	652	183
